Activity calls are given as the source filed them. The rule behind the calls is not given here. Numbered stars: 1 amine (or outer) side, 2 acyl side, 3 side chain; on linkers, the order of the positions; unused ones are H or OH. Square brackets hold non-standard residues; d marks the D form. Peptide text beside a SMILES is read from it. X1 = N=C(N)NCCC[C@H](N[*:1])C(=O)c1nc2ccc(C(=O)[*:2])cc2s1
Assays:
[1] = target: T1, Suppressor of tumorigenicity 14 protein (Homo sapiens, UniProt Q9Y5Y6); assay: Inhibition of recombinant human N-terminal met-His6-tagged matriptase catalytic domain (Gly596 to Val855 residues) expressed in Escherichia coli using Boc-QAR-AMC as substrate preincubated for 30 mins followed by substrate addition by fluorescence based assay
T1 sequence (Q9Y5Y6 whole entry): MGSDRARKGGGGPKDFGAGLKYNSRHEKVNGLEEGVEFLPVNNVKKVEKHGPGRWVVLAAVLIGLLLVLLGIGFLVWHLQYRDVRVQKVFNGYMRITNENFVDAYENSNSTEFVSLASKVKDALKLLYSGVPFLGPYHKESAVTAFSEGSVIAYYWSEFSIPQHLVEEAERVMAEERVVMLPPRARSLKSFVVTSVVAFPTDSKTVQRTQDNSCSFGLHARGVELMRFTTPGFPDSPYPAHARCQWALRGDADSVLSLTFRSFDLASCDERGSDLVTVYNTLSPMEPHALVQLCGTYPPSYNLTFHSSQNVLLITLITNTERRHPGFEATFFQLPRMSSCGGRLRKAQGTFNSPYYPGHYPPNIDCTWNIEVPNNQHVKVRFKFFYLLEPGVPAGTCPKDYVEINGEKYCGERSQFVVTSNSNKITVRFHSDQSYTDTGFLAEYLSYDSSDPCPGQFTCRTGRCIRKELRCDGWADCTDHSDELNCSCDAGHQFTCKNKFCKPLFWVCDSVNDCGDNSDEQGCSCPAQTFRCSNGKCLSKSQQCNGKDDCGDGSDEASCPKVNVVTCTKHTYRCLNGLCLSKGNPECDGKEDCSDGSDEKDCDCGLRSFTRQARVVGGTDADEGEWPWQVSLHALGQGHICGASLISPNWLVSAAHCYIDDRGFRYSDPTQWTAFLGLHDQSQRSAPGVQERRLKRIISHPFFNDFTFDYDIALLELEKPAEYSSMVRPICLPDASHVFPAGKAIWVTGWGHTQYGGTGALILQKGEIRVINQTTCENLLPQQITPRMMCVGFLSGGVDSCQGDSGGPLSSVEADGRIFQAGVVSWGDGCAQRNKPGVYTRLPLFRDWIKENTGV
Procedure, shortened: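 Inhibitor in 11-point serial dilution (0-20 µM final, 2% DMSO) pre-incubated 30 min at room temperature with enzyme in TNC buffer (25 mM Tris, 150 mM NaCl, 5 mM CaCl2, 0.01% Triton X-100, pH 8). […] Hepsin activated beforehand 24 h at 37°C. Fluorescence ex 380/em 460 nm kinetic; four-parameter fit of velocities; mean of three experiments.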

[2] = target: T2, Suppressor of tumorigenicity 14 protein (Homo sapiens) (UniProt Q9Y5Y6); assay: Inhibition of recombinant human N-terminal met-His6-tagged matriptase catalytic domain (Gly596 to Val855 residues) expressed in Escherichia coli mediated pro-HGF activation preincubated for 30 mins followed by pro-HGF addition and measured after 1 hr by immunoblotting analysis
T2 sequence (whole entry): T1 sequence (Q9Y5Y6 whole entry)
Procedure, shortened: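 Recombinant pro-HGF (10 ng) incubated one hour with matriptase (1 nM), hepsin (10 nM) or HGFA (5 nM), with or without inhibitor. Processing detected by immunoblot with a polyclonal antibody recognizing pro-HGF and the HGF alpha and beta chains; active HGF served as positive control.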

CC(=O)N[C@@H](CO)C(=O)N[C@@H](CCCCN)C(=O)N[C@@H](CC(C)C)C(=O)N[C@@H](CCCNC(=N)N)C(=O)c1nc2ccc(C(=O)N[C@H](C(N)=O)C(C)C)cc2s1 (Ac-SKL[X1]V-NH2)
IC50 [1]: 21 nM
inhibition [2]: Active

From ChEMBL document CHEMBL5030567, “Macrocyclic Inhibitors of HGF-Activating Serine Proteases Overcome Resistance to Receptor Tyrosine Kinase Inhibitors and Block Lung Cancer Progression” (J Med Chem, 2021)
